Measured values pooled from the literature.
Converted amounts (≈) assume the structure as drawn.

Compound | target or system | effect on | technique | tested at | time | endpoint | value
O=C(Cc1c[nH]c2ccccc12)Nc1ccc(F)c(F)c1 | – | DPPH scavenging | – | – | – | IC50 | 1420 nM
CC1(C)S[C@@H]2[C@H](NC(=O)[C@H](N)c3ccccc3)C(=O)N2[C@H]1C(=O)O | Haemophilus influenzae | microbial growth | – | – | – | MIC90 | 128 µg/mL (≈ 366 µM)
CCc1ccc(NC(=O)Cc2c[nH]c3ccccc23)cc1 | – | DPPH scavenging | – | – | – | IC50 | 1920 nM
C/C(=N\NC(=O)c1cccc(S(=O)(=O)N2CCN(C)CC2)c1)c1cc(Cl)ccc1O | TF-1a | cell growth or viability | resazurin | – | 96 h | EC50 | 1260 nM
COc1cc(Nc2nccc(-c3cnn4nc(OC)ccc34)n2)cc(C(F)(F)F)c1 | SK-MEL3 | cell growth or viability | ATP luminescence | – | – | IC50 | 1600 nM
CC(=O)Nc1cccc(-n2c(=O)n(C3CC3)c(=O)c3c(Nc4ccc(I)cc4F)n(C)c(=O)c(C)c32)c1 | SW-620 | cell growth or viability | resazurin | 1.56 nM | 72 h | viability | 56.3%
O=C1O[C@H]([C@@H](O)CO)C(O)=C1O | – | DPPH scavenging | – | – | – | IC50 | 510 nM
O=C(O)c1ccc(CN2CCC(CN[C@@H]3C[C@H]3c3ccccc3)CC2)cc1 | TF-1a | cell growth or viability | resazurin | – | 96 h | EC50 | 76.4 nM
CC(C)C[C@H](NC(=O)[C@H](Cc1ccccc1)NC(=O)c1cnccn1)B(O)O | J82 | cell growth or viability | ATP luminescence | – | – | IC50 | 10 nM
O=C(O)c1cn(C2CC2)c2cc(N3CCNCC3)c(F)cc2c1=O | Haemophilus influenzae | microbial growth | – | – | – | MIC90 | 0.03 µg/mL (≈ 0.0905 µM)
COc1ccc2c(c1OC)C(=O)O[C@@H]2[C@H]1c2c(cc3c(c2OC)OCO3)CCN1C | FaDu | cell growth or viability | – | – | 72 h | IC50 | 15200 nM
